Measured values from PubChem BioAssay.
Active and inactive are the calls of the source. Unless noted, no rule for the calls is given here.

Columns and labels:
[1] = biological target: Pantothenate synthetase (Mycobacterium tuberculosis (strain ATCC 25618 / H37Rv)) (UniProt P9WIL5); assay: Recombinant Mtb pantothenate synthetase (PanC) inhibitors, coupled enzyme, confirmatory (AID 375); conditions: coupled enzyme assay; at 10 µM, stronger effect = higher value;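 also: 0% = full reaction with vehicle and 100% = no enzyme background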
[2] = reducers of endogenous Her2 protein level, primary screen, SKBR3 breast tumor cells, AlphaScreen, ATP viability (AID 461;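 active = Her2 level under about 52% in both replicate screens, with viability over 70% of control, limit read from the data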;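 as to Her2 level: lower value means less Her2 protein in the cells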;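 as to viability: percent of carrier control wells set as 100% viability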); conditions: 18-24 h, measured here: SKBR3 viability, ATP luminescence, at 10 µM
[3] = biological target: Receptor tyrosine-protein kinase erbB-2 (Homo sapiens) (UniProt P04626); assay: as above; conditions: 18-24 h, at 10 µM, stronger effect = lower value
[4] = SK-BR-3 cell growth inhibitors, pilot screen, 24 h, human (AID 572;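 active = viability at or below 10% of carrier control in both of two separate runs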;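 also: compound exposure lasted between 18 and 24 h rather than exactly 24 h; 100% = carrier-treated control wells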); conditions: SK-BR-3 viability, CellTiter-Glo luminescence, at 10 µM, stronger effect = lower value
[5] = HUVEC growth inhibition – cell-based, human, primary screen (AID 575;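 active = viability at or below 30% in both replicate assays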;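 also: 100% = median of untreated cell wells with 0.1% DMSO on each plate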); conditions: HUVEC proliferation, CellTiter-Glo luminescence, 72 h; at 10 µM; stronger effect = lower value
Outline: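 Test system – primary HUVEC, no more than 12 passages · Dosing – one dose, 10 µM final, 0.1% DMSO · Times – 72 h treatment at 37 °C · Measured by – ATP-based CellTiter-Glo luminescent read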

[6] = growth inhibitors of H69AR lung tumor, primary screen, human, duplicate replicates (AID 580;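 active = viability at or under a set limit in both replicates, limit being median viability minus 3 SD, cut at about 48% in these data, passing the limit was not always enough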;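 also: 100% = mean luminescence of untreated wells and 0% = no signal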); conditions: H69AR lung tumor cells viability, ATP luminescence, 72 h; at 10 µM; stronger effect = lower value
[7] = reversal of MRP1-mediated doxorubicin resistance, pilot screen, H69AR cells, doxorubicin co-treatment (AID 601;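 active = viability loss from added drug above about 55%, and viability with drug at most 40%, in both replicates, limit read from the data, passing the limit was not always enough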); conditions: CellTiter-Glo, 72 h, at 10 µM; for differential viability (reversal): stronger effect = higher value
[8] = 384-well plate pilot, post-Golgi transport modulator project, inhibition of yeast transport mutant growth (AID 636; in the data active = inhibition above about 31%); conditions: absorbance 615 nm, about 18 h, stronger effect = higher value
[9] = growth suppression of yeast trafficking mutant, preliminary HTS, modulators of trafficking downstream of Golgi apparatus project, 1536-format plate, OD 615 nm (AID 637; in the data active = inhibition above about 30%); conditions: yeast transport mutant growth, absorbance 615 nm, 18 h; stronger effect = higher value
[10] = H69AR cells + 2 uM doxorubicin, measured here: viability with 2 uM doxorubicin, stronger effect = lower value
[11] = H69AR cells, compound alone cytotoxicity

Chain of Pantothenate synthetase (Mycobacterium tuberculosis (strain ATCC 25618 / H37Rv)) (P9WIL5 whole entry, looked up): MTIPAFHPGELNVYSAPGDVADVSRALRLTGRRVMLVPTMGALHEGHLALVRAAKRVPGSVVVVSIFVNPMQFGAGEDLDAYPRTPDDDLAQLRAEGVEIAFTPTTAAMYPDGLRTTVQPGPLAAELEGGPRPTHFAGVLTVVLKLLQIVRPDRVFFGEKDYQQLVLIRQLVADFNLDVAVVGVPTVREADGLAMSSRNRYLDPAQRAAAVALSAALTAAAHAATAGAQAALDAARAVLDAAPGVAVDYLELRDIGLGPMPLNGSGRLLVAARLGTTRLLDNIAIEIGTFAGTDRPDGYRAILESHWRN
Chain of Receptor tyrosine-protein kinase erbB-2 (Homo sapiens) (P04626 whole entry, looked up): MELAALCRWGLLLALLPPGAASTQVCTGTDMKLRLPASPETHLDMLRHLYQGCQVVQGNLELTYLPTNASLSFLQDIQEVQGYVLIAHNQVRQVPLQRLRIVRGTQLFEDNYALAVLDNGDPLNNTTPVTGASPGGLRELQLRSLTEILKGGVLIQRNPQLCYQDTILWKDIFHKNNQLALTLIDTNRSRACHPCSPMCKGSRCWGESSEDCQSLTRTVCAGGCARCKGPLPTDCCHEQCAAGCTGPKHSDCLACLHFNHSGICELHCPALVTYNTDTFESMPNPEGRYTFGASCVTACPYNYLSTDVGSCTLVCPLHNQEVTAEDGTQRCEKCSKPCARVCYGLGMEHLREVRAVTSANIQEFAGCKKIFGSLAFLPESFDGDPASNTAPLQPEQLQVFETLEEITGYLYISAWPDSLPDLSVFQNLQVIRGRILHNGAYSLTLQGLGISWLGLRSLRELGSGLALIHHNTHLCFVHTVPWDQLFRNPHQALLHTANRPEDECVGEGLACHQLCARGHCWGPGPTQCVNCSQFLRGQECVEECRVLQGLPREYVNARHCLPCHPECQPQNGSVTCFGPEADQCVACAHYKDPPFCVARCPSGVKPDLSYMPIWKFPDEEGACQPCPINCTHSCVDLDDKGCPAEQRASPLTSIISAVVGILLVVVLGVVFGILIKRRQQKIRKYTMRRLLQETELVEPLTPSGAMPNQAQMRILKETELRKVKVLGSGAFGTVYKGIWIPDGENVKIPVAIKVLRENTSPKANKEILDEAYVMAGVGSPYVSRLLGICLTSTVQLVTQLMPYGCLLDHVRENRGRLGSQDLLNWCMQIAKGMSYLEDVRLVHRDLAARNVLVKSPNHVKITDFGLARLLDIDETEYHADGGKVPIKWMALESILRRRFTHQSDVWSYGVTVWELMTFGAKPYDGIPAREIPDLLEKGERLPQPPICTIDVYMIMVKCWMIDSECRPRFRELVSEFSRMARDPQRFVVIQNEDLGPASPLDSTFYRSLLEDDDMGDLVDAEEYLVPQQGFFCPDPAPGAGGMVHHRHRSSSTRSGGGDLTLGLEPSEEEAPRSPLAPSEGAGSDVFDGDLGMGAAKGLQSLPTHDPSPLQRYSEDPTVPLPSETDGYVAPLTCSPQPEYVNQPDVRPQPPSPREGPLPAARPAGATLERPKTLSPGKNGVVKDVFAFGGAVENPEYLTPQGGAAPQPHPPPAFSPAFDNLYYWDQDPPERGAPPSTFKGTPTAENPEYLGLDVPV

SMILES | inhibition [1] | viability [2] | Her2 level [3] | viability [4] | viability [5] | viability [6] | differential viability (reversal) ([7]; H69AR cells + 2 uM doxorubicin) | viability [7, 10] | viability [7, 11] | inhibition [8] | inhibition [9]
CN(C)[C@@H]1C(=O)C(C(N)=O)=C(O)[C@@]2(O)C(=O)C3=C(O)c4c(O)ccc(Cl)c4[C@@](C)(O)C3C[C@@H]12 (some centres not stated) | 1% (inactive) | 119% | 104% (inactive) | 119% (inactive) | 104% (inactive) | 96.8% (inactive) | 2.32% (inactive) | 94.5% | 96.8% |  | 
C=CCn1c(O)c(C=NCCN(C)C)c(=O)[nH]c1=O | 0% (inactive) | 97.5% | 108% (inactive) | 97.5% (inactive) | 110% (inactive) | 97.2% (inactive) | 3.12% (inactive) | 94.1% | 97.2% | -0.39% (inactive) | -0.98% (inactive)
O=C(CCCN1CCC2(CC1)C(=O)NCN2c1ccccc1)c1ccc(F)cc1 | 1% (inactive) | 98% | 65% (inactive) | 98% (inactive) | 96.2% (inactive) | 87.8% (inactive) | -9.21% (inactive) | 97% | 87.8% |  | 
CC(=O)[C@H]1CC[C@H]2[C@@H]3CC[C@H]4C[C@H](O)CC[C@]4(C)[C@H]3C(=O)C[C@]12C | 0% (inactive) | 112% | 108% (inactive) | 112% (inactive) | 118% (inactive) | 104% (inactive) | 12.1% (inactive) | 92% | 104% |  | 
O=C(c1ccc2nc(-c3ccco3)c(-c3ccco3)nc2c1)N1CCC2(CC1)OCCO2 | 0% (inactive) | 93% | 106% (inactive) | 93% (inactive) | 97.1% (inactive) | 90.5% (inactive) | 7.87% (inactive) | 82.7% | 90.5% | -4.87% (inactive) | 4.33% (inactive)
CC#CP(=O)(OCC)C(O)(c1ccccc1)C(F)(F)F (configuration not stated) | 0% (inactive) | 91% | 85% (inactive) | 91% (inactive) | 96.7% (inactive) | 96.9% (inactive) | 14.4% (inactive) | 82.5% | 96.9% | -2.93% (inactive) | 2.13% (inactive)
C(#CCN1CCOCC1)COCC#Cc1ccccc1 | 0% (inactive) | 92.5% | 85.5% (inactive) | 92.5% (inactive) | 91.4% (inactive) | 101% (inactive) | 15.2% (inactive) | 85.3% | 101% | -5.41% (inactive) | 1.11% (inactive)
CC1(C)C(c2ccccc2)=NC(c2cccnc2)N1O (configuration not stated) | 0% (inactive) | 106% | 96% (inactive) | 106% (inactive) | 106% (inactive) | 95.3% (inactive) | -4.39% (inactive) | 99.7% | 95.3% | -6.76% (inactive) | 5.74% (inactive)
